Measurements published in ChEMBL document CHEMBL1799960, “Diadenosine 5',5''-(boranated)polyphosphonate analogues as selective nucleotide pyrophosphatase/phosphodiesterase inhibitors” (J Med Chem, 2010).
Calls of active or inactive are those of the source. The calls are words filed in the database; no cut-off is given here.

Legend:
[1] = biological target: T1, P2Y purinoceptor 11 (Homo sapiens) (UniProt Q96G91); test: Agonist activity at GFP tagged-human P2Y11 receptor expressed in human 1321N1 cells assessed as elevation in calcium level at 50 uM after 30 mins by fluorescence spectrophotometric analysis; type: functional, cell-based
T1 sequence (whole entry): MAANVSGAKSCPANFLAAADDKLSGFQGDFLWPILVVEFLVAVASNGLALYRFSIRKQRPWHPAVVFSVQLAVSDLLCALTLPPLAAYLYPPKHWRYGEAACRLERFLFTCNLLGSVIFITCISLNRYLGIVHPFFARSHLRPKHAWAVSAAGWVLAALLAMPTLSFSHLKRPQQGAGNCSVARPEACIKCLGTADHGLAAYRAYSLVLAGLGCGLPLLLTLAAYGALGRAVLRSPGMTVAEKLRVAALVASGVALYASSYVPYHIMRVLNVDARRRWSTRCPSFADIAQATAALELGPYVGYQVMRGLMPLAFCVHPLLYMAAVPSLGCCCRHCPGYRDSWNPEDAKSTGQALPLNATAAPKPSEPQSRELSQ

[2] = biological target: T2, Ectonucleoside triphosphate diphosphohydrolase 3 (Homo sapiens) (UniProt O75355); test: Activity of human NTPDase3 expressed in COS7 cells assessed as amount of inorganic phosphate released using ATP as the substrate at 100 uM after 15 mins by malachite green reagent method; type: cell-based; conditions: COS-7
T2 sequence (whole entry): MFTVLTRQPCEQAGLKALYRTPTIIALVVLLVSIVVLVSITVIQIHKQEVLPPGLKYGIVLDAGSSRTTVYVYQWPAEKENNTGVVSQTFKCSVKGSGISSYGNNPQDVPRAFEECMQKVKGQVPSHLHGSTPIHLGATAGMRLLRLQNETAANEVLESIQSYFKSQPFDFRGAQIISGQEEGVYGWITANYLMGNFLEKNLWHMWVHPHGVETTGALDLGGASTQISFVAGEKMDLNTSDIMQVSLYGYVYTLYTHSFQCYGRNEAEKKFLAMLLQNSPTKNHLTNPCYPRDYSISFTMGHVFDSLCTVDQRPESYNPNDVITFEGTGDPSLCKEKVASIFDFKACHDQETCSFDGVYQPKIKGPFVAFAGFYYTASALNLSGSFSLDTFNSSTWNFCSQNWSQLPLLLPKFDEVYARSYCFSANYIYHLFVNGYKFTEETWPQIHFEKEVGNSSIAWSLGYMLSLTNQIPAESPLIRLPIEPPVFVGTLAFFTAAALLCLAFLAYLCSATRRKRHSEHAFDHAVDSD
In short: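 Crude membrane-enriched protein extract of transiently transfected COS-7 cells, preincubated 3 min at 37 °C in Tris-Ringer buffer pH 7.3. Reaction started with 100 μM ATP, or with the analogue alone at 100 μM to test it as substrate. Stopped after 15 min with malachite green reagent; released Pi read at 630 nm. Mean ± SD, n = 3.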

P2Y purinoceptor 11 = biological target: T3, P2Y purinoceptor 11 (Homo sapiens, UniProt Q96G91); test: Agonist activity at GFP tagged-human P2Y11 receptor expressed in human 1321N1 cells assessed as elevation in calcium level after 30 mins by fluorescence spectrophotometric analysis; type: functional, cell-based
T3 sequence (Q96G91 whole entry): T1 sequence (whole entry)

SMILES	Activity [1]	Activity [2] [%]	EC50 (P2Y purinoceptor 11) [µM]
BP(=O)(OP(=O)(O)CP(=O)(O)OC[C@H]1O[C@@H](n2cnc3c(N)ncnc32)C[C@@H]1O)OP(=O)(O)CP(=O)(O)OC[C@H]1O[C@@H](n2cnc3c(N)ncnc32)C[C@@H]1O	inactive	–	–
Nc1ncnc2c1ncn2[C@@H]1O[C@H](COP(=O)(O)CP(=O)(O)OP(=O)(O)CP(=O)(O)OC[C@H]2O[C@@H](n3cnc4c(N)ncnc43)[C@H](O)[C@@H]2O)[C@@H](O)[C@H]1O	–	5.3	≥ 40
Nc1ncnc2c1ncn2[C@H]1C[C@H](O)[C@@H](COP(=O)(O)CP(=O)(O)OP(=O)(O)CP(=O)(O)OC[C@H]2O[C@@H](n3cnc4c(N)ncnc43)C[C@@H]2O)O1	inactive	1.8	–
BP(=O)(OP(=O)(O)CP(=O)(O)OC[C@H]1O[C@@H](n2cnc3c(N)ncnc32)[C@H](O)[C@@H]1O)OP(=O)(O)CP(=O)(O)OC[C@H]1O[C@@H](n2cnc3c(N)ncnc32)[C@H](O)[C@@H]1O	–	–	13
